The source of these data is ChEMBL document CHEMBL3091364, “Benzyloxybenzylammonium chlorides: Simple amine salts that display anticonvulsant activity” (Bioorg Med Chem, 2013).

SMILES strings stand for the structures.

As usually defined, the inhibition is the relative decrease from the control value, in per cent. The TD50 is the 50% point of the dose-response relation for the toxic effect studied. By ED50 is commonly meant the dose at which the effect has come halfway, by size or by number of responders.

Series [1] concerns the target 5-hydroxytryptamine receptor 1D (Homo sapiens) (UniProt P28221). Briefly: Inhibition of 5-HT1D receptor (unknown origin) at 10 uM relative to control.
Series [2] deals with Kappa-type opioid receptor (Homo sapiens) (UniProt P41145). The experiment in a line: Inhibition of kappa opioid receptor (unknown origin) at 10 uM relative to control.
Series [3] in a line: Solubility of the compound in water at 300 uM. It counts as physicochemical. A digest of the protocol: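 Hydrochloride salts checked for dissolution in water at 300 µM.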
For series [4], the target named is D(1B) dopamine receptor (Homo sapiens) (UniProt P21918). Briefly: Inhibition of dopaminergic D5 receptor (unknown origin) at 10 uM relative to control.
Series [5] is filed under the species Rattus norvegicus. The experiment in a line: Inhibition of BZP receptor in rat brain at 10 uM relative to control. In kind it is tissue-based.
Series [6] has as its target D(3) dopamine receptor (Homo sapiens) (UniProt P35462). Briefly: Inhibition of dopaminergic D3 receptor (unknown origin) at 10 uM relative to control.
The target in series [7] is Muscarinic acetylcholine receptor M3 (Homo sapiens) (UniProt P20309). The experiment in a line: Inhibition of muscarinergic M3 receptor (unknown origin) at 10 uM relative to control.
Another series is filed under the species Homo sapiens. Briefly: Inhibition of sigma-2 receptor (unknown origin) at 10 uM relative to control.
Series [8] has as its target Sodium-dependent serotonin transporter (Homo sapiens) (UniProt P31645). The experiment in a line: Inhibition of SERT (unknown origin) at 10 uM relative to control.
In series [9] the target is T1, Alpha-2C adrenergic receptor (Homo sapiens) (UniProt P18825).
T1 sequence (whole entry): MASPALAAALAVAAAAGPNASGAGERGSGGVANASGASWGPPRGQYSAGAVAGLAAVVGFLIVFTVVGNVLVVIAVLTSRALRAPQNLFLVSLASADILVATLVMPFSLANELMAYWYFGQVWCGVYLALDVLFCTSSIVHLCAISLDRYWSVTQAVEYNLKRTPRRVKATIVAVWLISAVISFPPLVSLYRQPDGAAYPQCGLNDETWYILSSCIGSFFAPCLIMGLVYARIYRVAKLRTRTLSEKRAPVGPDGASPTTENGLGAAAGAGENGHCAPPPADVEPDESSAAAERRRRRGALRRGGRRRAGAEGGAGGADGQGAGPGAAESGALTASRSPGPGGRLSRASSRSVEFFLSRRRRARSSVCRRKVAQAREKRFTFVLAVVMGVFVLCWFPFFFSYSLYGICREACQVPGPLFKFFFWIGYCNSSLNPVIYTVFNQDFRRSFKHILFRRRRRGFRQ
The experiment in a line: Inhibition of adrenergic alpha-2C receptor (unknown origin) at 10 uM relative to control.

Series [10] concerns the target T2, Muscarinic acetylcholine receptor M2 (Homo sapiens) (UniProt P08172).
T2 sequence (whole entry): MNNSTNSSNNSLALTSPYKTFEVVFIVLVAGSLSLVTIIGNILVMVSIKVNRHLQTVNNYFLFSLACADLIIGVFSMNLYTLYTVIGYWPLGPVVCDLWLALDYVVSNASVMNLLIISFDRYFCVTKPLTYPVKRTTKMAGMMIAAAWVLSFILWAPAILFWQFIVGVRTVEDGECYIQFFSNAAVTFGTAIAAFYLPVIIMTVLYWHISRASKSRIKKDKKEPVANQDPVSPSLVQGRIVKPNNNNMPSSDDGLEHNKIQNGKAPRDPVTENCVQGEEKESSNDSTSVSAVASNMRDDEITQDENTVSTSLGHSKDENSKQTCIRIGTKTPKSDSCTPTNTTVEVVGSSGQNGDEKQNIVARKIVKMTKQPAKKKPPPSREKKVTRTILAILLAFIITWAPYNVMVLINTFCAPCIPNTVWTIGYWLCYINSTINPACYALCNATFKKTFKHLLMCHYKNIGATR
The experiment in a line: Inhibition of muscarinergic M2 receptor (unknown origin) at 10 uM relative to control.

The target of series [11] is Beta-3 adrenergic receptor (Homo sapiens) (UniProt P13945). Briefly: Inhibition of adrenergic beta-3 receptor (unknown origin) at 10 uM relative to control.
The target in series [12] is D(1A) dopamine receptor (Homo sapiens) (UniProt P21728). The experiment in a line: Inhibition of dopaminergic D1 receptor (unknown origin) at 10 uM relative to control.
Series [13] is described as follows: Toxicity in po dosed albino Sprague-Dawley rat assessed as behavioral changes measured at 0.25 to 4 hrs. In kind it is organism-based. The conditions noted are these: in vivo. A digest of the protocol:
(§1)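 Male albino Sprague-Dawley rats given compound intraperitoneally or orally (NINDS ASP); neurological impairment judged from behavioral toxicity effects. Preset screening doses (e.g., 30 mg/kg); for adequately active compounds, TD50 (mg/kg, 95% confidence intervals) derived from dose–effect data at time of peak effect.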

The target in series [14] is T3, Alpha-2A adrenergic receptor (Homo sapiens) (UniProt P08913).
T3 sequence (whole entry): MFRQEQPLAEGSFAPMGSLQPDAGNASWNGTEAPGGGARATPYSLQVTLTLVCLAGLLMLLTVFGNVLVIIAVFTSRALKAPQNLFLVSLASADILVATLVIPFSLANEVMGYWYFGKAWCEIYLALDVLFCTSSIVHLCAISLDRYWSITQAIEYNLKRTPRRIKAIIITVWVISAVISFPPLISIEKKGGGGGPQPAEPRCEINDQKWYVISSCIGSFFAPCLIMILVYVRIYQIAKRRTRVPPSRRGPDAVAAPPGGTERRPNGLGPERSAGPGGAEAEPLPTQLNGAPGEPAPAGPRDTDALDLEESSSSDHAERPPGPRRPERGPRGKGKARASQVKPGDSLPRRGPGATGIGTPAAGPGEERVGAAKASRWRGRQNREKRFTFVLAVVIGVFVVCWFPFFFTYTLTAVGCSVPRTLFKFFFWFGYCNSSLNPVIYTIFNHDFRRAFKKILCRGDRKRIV
The experiment in a line: Inhibition of adrenergic alpha-2A receptor (unknown origin) at 10 uM relative to control.

In series [15] the test system is Rattus norvegicus. Briefly: Anticonvulsant activity in po dosed albino Sprague-Dawley rat assessed as protection against maximal electroshock-induced seizures measured at 0.25 to 4 hrs. In kind it is functional. In short, it runs like this:
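Screened under the NINDS ASP in male albino Carworth Farms No. 1 mice (ip) or male albino Sprague-Dawley rats (ip or po), using MES, 6 Hz (32 mA) and subcutaneous pentylenetetrazol seizure tests. Initial qualitative tests used preset doses (e.g., 30, 50, 100 mg/kg). ED50 values with 95% confidence intervals came from dose–response data collected at the time of peak effect.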

Series [16] deals with Histamine H1 receptor (Homo sapiens) (UniProt P35367). Briefly: Inhibition of histamine H1 receptor (unknown origin) at 10 uM relative to control.
Series [17] in a line: Toxicity in ip dosed albino Sprague-Dawley rat assessed as behavioral changes measured at 0.25 to 4 hrs. The settings on record: in vivo. It counts as organism-based. A digest of the protocol:
as §1

Series [18] concerns the target 5-hydroxytryptamine receptor 7 (Homo sapiens) (UniProt P34969). The experiment in a line: Inhibition of 5-HT7 receptor (unknown origin) at 10 uM relative to control.
Series [19] deals with 5-hydroxytryptamine receptor 5A (Homo sapiens) (UniProt P47898). The experiment in a line: Inhibition of 5-HT5A receptor (unknown origin) at 10 uM relative to control.
Series [20] addresses 5-hydroxytryptamine receptor 2B (Homo sapiens) (UniProt P41595). The experiment in a line: Inhibition of 5-HT2B receptor (unknown origin) at 10 uM relative to control.

Muscarinic acetylcholine receptor M3 (Homo sapiens), sequence (P20309 whole entry, looked up): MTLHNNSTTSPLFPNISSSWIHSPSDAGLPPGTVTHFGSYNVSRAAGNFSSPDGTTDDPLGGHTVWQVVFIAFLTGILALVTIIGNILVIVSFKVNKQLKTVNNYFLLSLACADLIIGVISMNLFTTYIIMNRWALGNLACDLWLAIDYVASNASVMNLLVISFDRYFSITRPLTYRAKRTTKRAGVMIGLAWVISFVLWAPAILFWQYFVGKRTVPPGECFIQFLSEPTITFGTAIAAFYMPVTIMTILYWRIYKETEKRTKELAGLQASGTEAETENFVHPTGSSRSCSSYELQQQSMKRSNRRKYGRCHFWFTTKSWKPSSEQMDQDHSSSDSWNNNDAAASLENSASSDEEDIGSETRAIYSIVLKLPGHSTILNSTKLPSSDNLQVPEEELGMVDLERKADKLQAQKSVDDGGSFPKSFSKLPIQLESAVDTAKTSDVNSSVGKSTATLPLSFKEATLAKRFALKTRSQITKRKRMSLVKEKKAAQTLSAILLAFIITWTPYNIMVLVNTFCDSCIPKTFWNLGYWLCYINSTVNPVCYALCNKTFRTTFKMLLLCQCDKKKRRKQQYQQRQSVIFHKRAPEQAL
5-hydroxytryptamine receptor 1D (Homo sapiens), sequence (P28221 whole entry): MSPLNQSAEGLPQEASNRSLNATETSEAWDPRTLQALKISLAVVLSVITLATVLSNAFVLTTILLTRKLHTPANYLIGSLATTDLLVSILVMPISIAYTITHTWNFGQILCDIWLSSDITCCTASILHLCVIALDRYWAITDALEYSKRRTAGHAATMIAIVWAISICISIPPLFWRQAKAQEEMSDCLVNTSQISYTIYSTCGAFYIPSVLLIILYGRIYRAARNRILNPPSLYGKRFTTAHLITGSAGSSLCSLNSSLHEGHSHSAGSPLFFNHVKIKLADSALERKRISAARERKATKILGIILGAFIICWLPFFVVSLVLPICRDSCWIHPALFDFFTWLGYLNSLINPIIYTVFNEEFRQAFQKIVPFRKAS
D(1A) dopamine receptor (Homo sapiens), sequence (P21728 whole entry): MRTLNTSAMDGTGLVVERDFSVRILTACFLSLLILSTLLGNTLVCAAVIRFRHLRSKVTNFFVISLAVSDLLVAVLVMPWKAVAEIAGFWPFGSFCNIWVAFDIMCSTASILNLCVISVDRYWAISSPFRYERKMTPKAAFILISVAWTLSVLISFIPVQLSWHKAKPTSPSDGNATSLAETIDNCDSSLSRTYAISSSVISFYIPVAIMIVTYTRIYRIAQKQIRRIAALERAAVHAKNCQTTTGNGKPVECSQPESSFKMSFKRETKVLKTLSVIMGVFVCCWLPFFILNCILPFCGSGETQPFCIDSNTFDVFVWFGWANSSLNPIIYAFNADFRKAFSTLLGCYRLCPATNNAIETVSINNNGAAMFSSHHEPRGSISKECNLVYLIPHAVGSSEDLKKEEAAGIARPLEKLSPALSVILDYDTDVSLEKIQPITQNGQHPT
5-hydroxytryptamine receptor 2B (Homo sapiens), sequence (P41595 whole entry): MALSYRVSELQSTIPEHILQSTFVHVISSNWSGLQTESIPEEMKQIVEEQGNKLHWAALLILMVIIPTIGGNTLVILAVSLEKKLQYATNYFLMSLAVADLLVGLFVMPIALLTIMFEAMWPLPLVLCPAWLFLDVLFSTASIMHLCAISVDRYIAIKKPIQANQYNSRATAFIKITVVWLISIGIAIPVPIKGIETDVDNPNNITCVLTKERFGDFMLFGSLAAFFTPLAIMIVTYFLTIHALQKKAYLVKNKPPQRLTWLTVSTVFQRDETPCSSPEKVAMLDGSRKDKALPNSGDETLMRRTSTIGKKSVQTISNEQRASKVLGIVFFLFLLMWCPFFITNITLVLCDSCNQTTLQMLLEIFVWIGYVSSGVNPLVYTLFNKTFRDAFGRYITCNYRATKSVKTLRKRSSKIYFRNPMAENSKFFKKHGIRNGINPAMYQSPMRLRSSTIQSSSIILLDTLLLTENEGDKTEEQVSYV
5-hydroxytryptamine receptor 7 (Homo sapiens), sequence (P34969 whole entry): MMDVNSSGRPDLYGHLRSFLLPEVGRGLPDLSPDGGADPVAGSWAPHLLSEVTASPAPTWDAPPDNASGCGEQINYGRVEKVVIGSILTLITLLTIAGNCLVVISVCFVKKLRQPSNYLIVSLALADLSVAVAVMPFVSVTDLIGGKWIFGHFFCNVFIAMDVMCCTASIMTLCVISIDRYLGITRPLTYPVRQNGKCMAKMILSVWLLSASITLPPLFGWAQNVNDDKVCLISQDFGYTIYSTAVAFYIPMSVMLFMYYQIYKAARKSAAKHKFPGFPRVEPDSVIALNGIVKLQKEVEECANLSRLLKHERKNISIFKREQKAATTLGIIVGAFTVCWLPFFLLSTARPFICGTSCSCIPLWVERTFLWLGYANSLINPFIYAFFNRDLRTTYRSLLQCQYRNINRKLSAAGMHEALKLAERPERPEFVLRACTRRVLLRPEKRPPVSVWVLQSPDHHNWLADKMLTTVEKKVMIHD
Kappa-type opioid receptor (Homo sapiens), sequence (P41145 whole entry): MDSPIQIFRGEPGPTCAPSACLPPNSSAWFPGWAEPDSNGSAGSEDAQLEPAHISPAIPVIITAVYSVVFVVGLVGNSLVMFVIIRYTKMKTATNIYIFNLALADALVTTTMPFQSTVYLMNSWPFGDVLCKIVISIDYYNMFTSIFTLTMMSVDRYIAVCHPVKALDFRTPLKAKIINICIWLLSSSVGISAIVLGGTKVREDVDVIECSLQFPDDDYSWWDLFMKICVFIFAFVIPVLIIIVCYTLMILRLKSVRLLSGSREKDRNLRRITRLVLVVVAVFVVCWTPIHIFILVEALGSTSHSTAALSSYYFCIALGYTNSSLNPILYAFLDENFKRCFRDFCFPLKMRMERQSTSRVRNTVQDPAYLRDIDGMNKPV
Sodium-dependent serotonin transporter (Homo sapiens), sequence (P31645 whole entry, looked up): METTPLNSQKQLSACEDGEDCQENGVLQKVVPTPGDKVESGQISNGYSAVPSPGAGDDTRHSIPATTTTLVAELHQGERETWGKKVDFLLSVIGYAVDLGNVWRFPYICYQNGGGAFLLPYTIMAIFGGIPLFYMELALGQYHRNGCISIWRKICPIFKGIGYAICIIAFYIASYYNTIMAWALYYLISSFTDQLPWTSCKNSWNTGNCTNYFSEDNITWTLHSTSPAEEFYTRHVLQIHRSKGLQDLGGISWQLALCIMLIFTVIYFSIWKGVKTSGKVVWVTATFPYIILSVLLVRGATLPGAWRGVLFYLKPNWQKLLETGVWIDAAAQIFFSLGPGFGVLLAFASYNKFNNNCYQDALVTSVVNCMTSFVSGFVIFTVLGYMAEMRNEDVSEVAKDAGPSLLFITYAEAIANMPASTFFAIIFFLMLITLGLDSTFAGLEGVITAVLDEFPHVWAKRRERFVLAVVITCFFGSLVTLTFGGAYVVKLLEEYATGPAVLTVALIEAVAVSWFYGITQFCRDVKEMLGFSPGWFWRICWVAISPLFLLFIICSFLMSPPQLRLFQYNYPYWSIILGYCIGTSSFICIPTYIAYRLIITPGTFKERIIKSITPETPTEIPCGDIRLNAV
5-hydroxytryptamine receptor 5A (Homo sapiens), sequence (P47898 whole entry): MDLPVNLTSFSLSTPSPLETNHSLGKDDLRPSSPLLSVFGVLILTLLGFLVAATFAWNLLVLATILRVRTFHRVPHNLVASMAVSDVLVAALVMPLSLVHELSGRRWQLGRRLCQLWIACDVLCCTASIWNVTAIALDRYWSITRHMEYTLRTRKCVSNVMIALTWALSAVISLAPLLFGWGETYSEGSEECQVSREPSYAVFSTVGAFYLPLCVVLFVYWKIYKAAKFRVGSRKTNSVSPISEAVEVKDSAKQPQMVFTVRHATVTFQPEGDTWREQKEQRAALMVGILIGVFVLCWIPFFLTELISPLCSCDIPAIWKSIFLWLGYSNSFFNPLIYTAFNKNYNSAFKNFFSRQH
Histamine H1 receptor (Homo sapiens), sequence (P35367 whole entry): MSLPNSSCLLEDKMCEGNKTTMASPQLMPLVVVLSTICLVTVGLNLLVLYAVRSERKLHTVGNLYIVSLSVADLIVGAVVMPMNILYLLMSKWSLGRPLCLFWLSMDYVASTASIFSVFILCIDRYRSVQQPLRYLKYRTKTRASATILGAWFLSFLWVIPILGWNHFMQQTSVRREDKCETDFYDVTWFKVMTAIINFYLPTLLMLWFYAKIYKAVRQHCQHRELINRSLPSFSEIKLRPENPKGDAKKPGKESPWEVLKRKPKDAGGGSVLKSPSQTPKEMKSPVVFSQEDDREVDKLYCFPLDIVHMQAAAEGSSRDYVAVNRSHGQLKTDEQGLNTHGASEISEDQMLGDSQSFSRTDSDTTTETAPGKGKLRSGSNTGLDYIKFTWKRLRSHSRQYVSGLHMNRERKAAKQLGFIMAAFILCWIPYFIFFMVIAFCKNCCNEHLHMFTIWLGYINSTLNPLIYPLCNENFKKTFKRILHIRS
D(3) dopamine receptor (Homo sapiens), sequence (P35462 whole entry): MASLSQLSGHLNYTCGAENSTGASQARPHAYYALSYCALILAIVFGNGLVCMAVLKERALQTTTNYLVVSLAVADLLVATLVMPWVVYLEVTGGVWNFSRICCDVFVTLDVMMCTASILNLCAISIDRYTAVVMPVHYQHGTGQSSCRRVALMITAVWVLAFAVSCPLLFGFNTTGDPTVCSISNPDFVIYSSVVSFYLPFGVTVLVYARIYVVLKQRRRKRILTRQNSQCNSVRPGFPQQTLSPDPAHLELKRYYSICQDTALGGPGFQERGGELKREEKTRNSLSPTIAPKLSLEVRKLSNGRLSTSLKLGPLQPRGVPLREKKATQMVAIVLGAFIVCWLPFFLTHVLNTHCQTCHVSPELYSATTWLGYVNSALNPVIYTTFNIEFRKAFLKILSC

In the case of `Cl.NCc1ccc(OCc2ccccc2)cc1`, the inhibition in series [1] was -3.3%; in series [2], 6%; in [4] it was 1.9%; in the series listed under Rattus norvegicus [5] it was 12.7%; in [6], 14.3%; in series [7], 1%. In addition, the inhibition in the series filed under Homo sapiens was 56.6%; in [8], 49.1%; in series [9] it was 47.6%; in series [10], -2.5%; in [11] it was 11.3%; in [12], -6%. Further, the inhibition in series [14] came to 47.3%; in [16], 7.6%; in series [18], 56.3%; in series [19], 1.2%; in series [20] it was 55.7%. Further, the solubility entry in [3] is “soluble”. The TD50 in series [13] was > 30 mg/kg; in series [17], > 50 mg/kg. Moreover, the ED50 in the series with Rattus norvegicus [15] was > 30 mg/kg.
As to `Cl.NCc1ccc(OCc2ccc(Cl)cc2)cc1`, the inhibition in [1] amounted to 1.6%; in series [2], 16.6%; in series [4], 6.4%; in the series filed under Rattus norvegicus [5] it was 6.5%; in series [6] it was 22.6%; in series [7], 13.7%. Also, the inhibition is 79.2% in the series listed under Homo sapiens; 53.8% in [8]; 52.1% in series [9]; 10.9% in series [10]; -3.4% in [11]; 7.6% in series [12]. For the same compound, the inhibition stood at 65.9% in series [14]; 0.3% in [16]; 45.4% in series [18]; 36.6% in series [19]; 40.6% in [20]. In [3], the solubility entry is on record as “soluble”. Moreover, the TD50 in series [13] and in series [17] was > 30 mg/kg in each case. Also, the 50% effective dose (ED50) in the series with Rattus norvegicus [15] was > 30 mg/kg.
Consider `Cl.NCc1ccc(OCc2ccc(OC(F)(F)F)cc2)cc1`, for which the inhibition in series [1] was 4.9%; in series [2], 2.6%; in series [4], 3.5%; in the series listed under Rattus norvegicus [5], 0.3%; in series [6], 13.3%; in [7], -6.5%. Moreover, the inhibition is 86.4% in the series filed under Homo sapiens; 10.6% in series [8]; 42.2% in [9]; 1.9% in [10]; 17.5% in series [11]; -9.4% in series [12]. Moreover, the inhibition in [14] was 48.2%; in series [16], 14.7%; in [18], 29.3%; in series [19], -1.8%; in series [20], 34.4%. Further, the solubility result in series [3] is reported as “soluble”. Further, the TD50 in series [13] was > 30 mg/kg; in series [17], > 50 mg/kg. The ED50 in the series on Rattus norvegicus [15] is > 30 mg/kg.
